Here are results for 33 compounds from ChEMBL document CHEMBL1177759, “Design and synthesis of disubstituted (4-piperidinyl)-piperazine derivatives as potent acetyl-CoA carboxylase inhibitors” (Bioorg Med Chem Lett, 2010).

In general, IC50 refers to the point on the concentration scale where inhibition reaches its midpoint.

The target in one data set is Acetyl-CoA carboxylase (Homo sapiens, UniProt Q13085+O00763). Put plainly: Inhibition of human ACC1/2-mediated malonyl-CoA synthesis. It is filed as protein assay. Summed up: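 Partially purified human liver ACC enzymes; read-out is malonyl-CoA synthesis by ACC1/2; IC50 taken as mean of at least two independent experiments.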
The nature of data set [1]: Metabolic stability in human liver microsomes assessed as compound remaining after 15 mins. It is filed as ADME, Microsome. The settings on record: read-out: Stability. Summed up:
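Compound at […] incubated 15 min at 37 °C with human liver microsomes at 1 mg protein/mL. Cofactors: 1.5 mM glucose-6-phosphate, 0.16 mM NADP, 1 U/mL G6P dehydrogenase. Buffer: 250 mM phosphate, 2.4 mM MgCl2, 69 mM KCl. Parent measured by LC-MS/MS; % remaining relative to 0 min.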
(Microsomes from liver hold many membrane-bound enzymes, among them those of drug oxidation.)

A short description of data set [2]: Permeability by PAMPA method. It is filed as ADME. The conditions noted are these: read-out: permeability. Summed up: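 Parallel artificial membrane permeation at pH 6.2; effective permeability Pe reported in 10^-6 cm/s.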
(In PAMPA a lipid-coated filter parts donor from acceptor wells.)

Data set [3] in a line: Inhibition of human ACC in HepG2 cells assessed as decrease in fatty acid synthesis by [14C]acetate incorporation assay. It is filed as cell-based. Summed up:
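HepG2 cells; fatty acid synthesis followed as loss of [14C]acetate incorporation into cellular lipids; IC50 derived.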

For `CC(=O)N1CCC(C(=O)N2CCC(N3CCN(C(=O)c4cc(-c5ccccc5)nc(-c5ccc6c(c5)c(C)cn6C)c4)CC3)CC2)CC1`, the IC50 at Acetyl-CoA carboxylase is 0.127 µM.
For the compound `CC(=O)N1CCC(C(=O)N2CCC(N3CCN(C(=O)c4cc(-c5ccccc5)nc(-c5ccc6[nH]c(C)c(C)c6c5)c4)CC3)CC2)CC1`, in data set [1], the remaining at 0.25 h stood at 99%. For the same compound, at Acetyl-CoA carboxylase, the IC50 was found to be 0.033 µM.
Regarding `CC(=O)N1CCC(C(=O)N2CCC(N3CCN(C(=O)c4cc(-c5ccccc5)nc(-c5ccc6c(c5)c(C)c(C)n6C)c4)CC3)CC2)CC1`, the IC50 against Acetyl-CoA carboxylase worked out at 0.105 µM.
On to `CCc1c(C)[nH]c2ccc(-c3cc(C(=O)N4CCN(C5CCN(C(=O)C6CCN(C(C)=O)CC6)CC5)CC4)cc(-c4ccccc4)n3)cc12`, for which the IC50 against Acetyl-CoA carboxylase worked out at 0.169 µM.
On the same count and under the same terms, for `CC(=O)N1CCC(C(=O)N2CCC(N3CCN(C(=O)c4cc(-c5ccccc5)nc(-c5ccc6[nH]c(C)c(C#N)c6c5)c4)CC3)CC2)CC1` the value was 0.0097 µM; for `CC(=O)N1CCC(C(=O)N2CCC(N3CCN(C(=O)c4cc(-c5ccccc5)nc(-c5ccc6[nH]c(CN(C)C)c(C)c6c5)c4)CC3)CC2)CC1`, 0.0084 µM; for `CC(=O)N1CCC(C(=O)N2CCC(N3CCN(C(=O)c4cc(-c5ccc(C(F)(F)F)cc5)nc(-c5ccc6[nH]ccc6c5)c4)CC3)CC2)CC1`, 0.072 µM.
Same read-out and setting: then `CC(=O)N1CCC(C(=O)N2CCC(N3CCN(C(=O)c4cc(-c5ccc(C)c(F)c5)nc(-c5ccc6[nH]ccc6c5)c4)CC3)CC2)CC1`, with 0.049 µM; and `COc1ccc(-c2cc(C(=O)N3CCN(C4CCN(C(=O)C5CCN(C(C)=O)CC5)CC4)CC3)cc(-c3ccc4[nH]ccc4c3)n2)cc1OC`, with 0.03 µM.
Regarding `CC(=O)N1CCC(C(=O)N2CCC(N3CCN(C(=O)c4cc(-c5ccccc5)nc(-c5ccc6c(ccn6C)c5)c4)CC3)CC2)CC1`, in data set [1], the remaining at 0.25 h turned out to be 85%. This compound returned a 50% inhibitory concentration (IC50) against Acetyl-CoA carboxylase of 0.069 µM.
`CC(=O)N1CCC(C(=O)N2CCC(N3CCN(C(=O)c4cc(-c5ccccc5)nc(-c5ccc6[nH]c(C)cc6c5)c4)CC3)CC2)CC1`: on Acetyl-CoA carboxylase, the IC50 came to 0.059 µM.
For `CC(=O)N1CCC(C(=O)N2CCC(N3CCN(C(=O)c4cc(-c5ccccc5)nc(-c5ccc6[nH]cc(C)c6c5)c4)CC3)CC2)CC1`, the remaining at 0.25 h in data set [1] is 72%. Further, the IC50 at Acetyl-CoA carboxylase amounted to 0.036 µM.
In turn, `CC(=O)N1CCC(C(=O)N2CCC(N3CCN(C(=O)c4cc(-c5ccccc5)nc(-c5ccc6c(c5)cc(C)n6C)c4)CC3)CC2)CC1` came in with an IC50 at Acetyl-CoA carboxylase of 0.117 µM.
Still for that read-out and setting: then `CC(=O)N1CCC(C(=O)N2CCC(N3CCN(C(=O)c4cc(-c5ccccc5)nc(-c5ccc6cn[nH]c6c5)c4)CC3)CC2)CC1`, with 0.057 µM; and `CC(=O)N1CCC(C(=O)N2CCC(N3CCN(C(=O)c4cc(-c5ccccc5)nc(-c5ccc6c(c5)CC(=O)N6)c4)CC3)CC2)CC1`, with 0.054 µM.
At Acetyl-CoA carboxylase, `CC(=O)N1CCC(C(=O)N2CCC(N3CCN(C(=O)c4cc(-c5cccc(F)c5)nc(-c5ccc6[nH]ccc6c5)c4)CC3)CC2)CC1` came in with an IC50 of 0.033 µM. In data set [2], the Papp came to 19.9 ×10⁻⁶ cm/s.
Turning to `CC(=O)N1CCC(C(=O)N2CCC(N3CCN(C(=O)c4cc(-c5ccc(F)cc5)nc(-c5ccc6[nH]ccc6c5)c4)CC3)CC2)CC1`, the IC50 against Acetyl-CoA carboxylase stood at 0.048 µM. Also, in data set [2], the Papp was found to be 44.3 ×10⁻⁶ cm/s.
The like results for `CC(=O)N1CCC(C(=O)N2CCC(N3CCN(C(=O)c4cc(-c5cccc(C)c5)nc(-c5ccc6[nH]ccc6c5)c4)CC3)CC2)CC1` were, in that order, 0.037 µM and 28.1 ×10⁻⁶ cm/s.
In turn, `CC(=O)N1CCC(C(=O)N2CCC(N3CCN(C(=O)c4cc(-c5ccc(C)cc5)nc(-c5ccc6[nH]ccc6c5)c4)CC3)CC2)CC1` returned an IC50 against Acetyl-CoA carboxylase of 0.03 µM. The Papp in data set [2] stood at 39.8 ×10⁻⁶ cm/s.
Regarding `COc1cccc(-c2cc(C(=O)N3CCN(C4CCN(C(=O)C5CCN(C(C)=O)CC5)CC4)CC3)cc(-c3ccc4[nH]ccc4c3)n2)c1`, the IC50 against Acetyl-CoA carboxylase was 0.032 µM.
At Acetyl-CoA carboxylase, `COc1ccc(-c2cc(C(=O)N3CCN(C4CCN(C(=O)C5CCN(C(C)=O)CC5)CC4)CC3)cc(-c3ccc4[nH]ccc4c3)n2)cc1` displayed an IC50 of 0.021 µM. Besides, the Papp in data set [2] came to 21.5 ×10⁻⁶ cm/s.
As for `CC(=O)N1CCC(C(=O)N2CCC(N3CCN(C(=O)c4cc(-c5cccc(C(F)(F)F)c5)nc(-c5ccc6[nH]ccc6c5)c4)CC3)CC2)CC1`, at Acetyl-CoA carboxylase, the IC50 was determined as 0.1 µM.
On the same count and under the same terms, then `CC(=O)N1CCC(C(=O)N2CCC(N3CCN(C(=O)c4cc(-c5ccccc5)nc(-c5ccc(C(N)=O)cc5)c4)CC3)CC2)CC1`, with 0.08 µM.
`CC(=O)N1CCC(C(=O)N2CCC(N3CCN(C(=O)c4cc(-c5ccccc5)nc(-c5ccc(CCO)cc5)c4)CC3)CC2)CC1`: the results for the IC50 (in data set [3]; against Acetyl-CoA carboxylase) were 1.62 µM and 0.027 µM, respectively.
As for `CC(=O)N1CCC(C(=O)N2CCC(N3CCN(C(=O)c4cc(-c5ccccc5)nc(-c5ccc(CC(=O)O)cc5)c4)CC3)CC2)CC1`, at Acetyl-CoA carboxylase, the IC50 was found to be 0.075 µM.
Still for that read-out and setting: then `CC(=O)N1CCC(C(=O)N2CCC(N3CCN(C(=O)c4cc(-c5ccccc5)nc(-c5ccc(OCCO)cc5)c4)CC3)CC2)CC1`, with 0.047 µM; and `CC(=O)N1CCC(C(=O)N2CCC(N3CCN(C(=O)c4cc(-c5ccccc5)nc(-c5ccc(CCCO)cc5)c4)CC3)CC2)CC1`, with 0.07 µM.
On to `CC(=O)N1CCC(C(=O)N2CCC(N3CCN(C(=O)c4cc(-c5ccccc5)nc(-c5ccc6[nH]ccc6c5)c4)CC3)CC2)CC1`, for which, in data set [1], the remaining at 0.25 h came out at 64%. At Acetyl-CoA carboxylase, this compound had an IC50 of 0.055 µM. Moreover, the Papp in data set [2] amounted to 46.5 ×10⁻⁶ cm/s.
Take `CC(=O)N1CCC(C(=O)N2CCC(N3CCN(C(=O)c4cc(-c5ccccc5)nc(-c5ccc6cc[nH]c6c5)c4)CC3)CC2)CC1`: the 50% inhibitory concentration (IC50) against Acetyl-CoA carboxylase is 0.047 µM.
Same read-out and setting: for `CC(=O)N1CCC(C(=O)N2CCC(N3CCN(C(=O)c4cc(-c5ccccc5)nc(-c5ccc6[nH]ncc6c5)c4)CC3)CC2)CC1` the value was 0.042 µM; for `CC(=O)N1CCC(C(=O)N2CCC(N3CCN(C(=O)c4cc(-c5ccccc5)nc(-c5ccc(O)cc5)c4)CC3)CC2)CC1`, 0.047 µM.
The same measure, in the same setting: then `CC(=O)N1CCC(C(=O)N2CCC(N3CCN(C(=O)c4cc(-c5ccccc5)nc(-c5cccc(CO)c5)c4)CC3)CC2)CC1`, with 0.047 µM.
As to `CC(=O)N1CCC(C(=O)N2CCC(N3CCN(C(=O)c4cc(-c5ccccc5)nc(-c5ccc(CO)cc5)c4)CC3)CC2)CC1`, on Acetyl-CoA carboxylase, the IC50 came out at 0.042 µM.
